According to ChEMBL document CHEMBL2417477, “Synthesis and antibacterial activity of doxycycline neoglycosides” (J Nat Prod, 2013):
≈ marks a conversion by molar mass, not a printed value.

Tests used:
Staphylococcus aureus = assay: Antibacterial activity against tetracycline-resistant Staphylococcus aureus R2507 assessed as growth inhibition; type: functional
Escherichia coli [1] = assay: Antibacterial activity against tetracycline-sensitive Escherichia coli ATCC 25922 assessed as growth inhibition; type: functional
Escherichia coli [2] = assay: Antibacterial activity against tetracycline-resistant Escherichia coli 1-849 assessed as growth inhibition; type: functional
[3] = Cytotoxicity against human A549 cells assessed as cell viability at 10 uM after 2 days by Alamar Blue assay relative to control; type: cell-based; conditions: read-out: Activity
Outline: (§1)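 Resazurin (AlamarBlue) read-out of residual metabolic activity. A549 grown in DMEM/F-12 Kaighn's and IMR 90 in MEM/EBSS, both with 10% heat-inactivated FBS, penicillin/streptomycin and 2 mM L-glutamine. Seeded at 2 × 10^3 cells/well, held 24 h at 37 °C in 5% CO2, then exposed to 10 μM final for 2 days. Controls: 1.5 mM H2O2 and 10 μg/ml actinomycin D.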

[4] = Cytotoxicity against human IMR90 cells assessed as cell viability at 10 uM after 2 days by Alamar Blue assay relative to control; type: cell-based; conditions: IMR-90 cells, read-out: Activity; outline: as §1
[5] = Stability of the compound in DMSO at -20 degC at 3 mM after 12 months by HPLC analysis; type: physicochemical; conditions: 8766 h, 3000 µM

In the case of `C[C@H]1c2ccc(N)c(O)c2C(=O)C2=C(O)[C@]3(O)C(=O)C(C(N)=O)=C(O)[C@@H](N(C)C)[C@@H]3[C@@H](O)[C@@H]21`, the MIC (Staphylococcus aureus) is reported as 4 µg/mL (≈ 8.71 µM), the MIC (Escherichia coli [1]) is reported as 1 µg/mL (≈ 2.18 µM) and the MIC (Escherichia coli [2]) is reported as 2 µg/mL (≈ 4.35 µM).
Molecule `CON(CC(=O)Nc1ccc2c(c1O)C(=O)C1=C(O)[C@]3(O)C(=O)C(C(N)=O)=C(O)[C@@H](N(C)C)[C@@H]3[C@@H](O)[C@@H]1[C@H]2C)[C@@H]1O[C@H](CO)[C@@H](O)[C@H](O)[C@H]1N` has a viability at 48 h, 10 µM [3] of 95.6%, a viability at 48 h, 10 µM [4] of 102% and an MIC (Staphylococcus aureus) of 32 µg/mL (≈ 45.2 µM). For the same molecule, the MIC (Escherichia coli [1]) was 8 µg/mL (≈ 11.3 µM) and the MIC (Escherichia coli [2]) was 32 µg/mL (≈ 45.2 µM).
In the case of `CONCC(=O)Nc1ccc2c(c1O)C(=O)C1=C(O)[C@]3(O)C(=O)C(C(N)=O)=C(O)[C@@H](N(C)C)[C@@H]3[C@@H](O)[C@@H]1[C@H]2C`, the viability at 48 h, 10 µM [3] is reported as 95.9%, the viability at 48 h, 10 µM [4] is reported as 99.2% and the MIC (Staphylococcus aureus) is reported as 4 µg/mL (≈ 7.32 µM). For the same molecule, the MIC (Escherichia coli [1]) was 4 µg/mL (≈ 7.32 µM) and the MIC (Escherichia coli [2]) was 8 µg/mL (≈ 14.6 µM).
Work on `CON(CC(=O)Nc1ccc2c(c1O)C(=O)C1=C(O)[C@]3(O)C(=O)C(C(N)=O)=C(O)[C@@H](N(C)C)[C@@H]3[C@@H](O)[C@@H]1[C@H]2C)[C@H]1O[C@H](CO)[C@@H](O)[C@H](O)[C@H]1N` yielded a viability at 48 h, 10 µM [3] of 99.1%, a viability at 48 h, 10 µM [4] of 94.6% and an MIC (Staphylococcus aureus) of 4 µg/mL (≈ 5.65 µM). The MIC (Escherichia coli [1]) was 4 µg/mL (≈ 5.65 µM), the MIC (Escherichia coli [2]) was 4 µg/mL (≈ 5.65 µM) and the Stability [5] was “Stable”.
With `CON(CC(=O)Nc1ccc2c(c1O)C(=O)C1=C(O)[C@]3(O)C(=O)C(C(N)=O)=C(O)[C@@H](N(C)C)[C@@H]3[C@@H](O)[C@@H]1[C@H]2C)[C@H]1CC[C@H](N(C)C)[C@@H](C)O1` the viability at 48 h, 10 µM [3] was 96.9%, the viability at 48 h, 10 µM [4] was 101% and the MIC (Staphylococcus aureus) was 16 µg/mL (≈ 23.3 µM). For the same molecule, the MIC (Escherichia coli [1]) was 4 µg/mL (≈ 5.82 µM) and the MIC (Escherichia coli [2]) was 32 µg/mL (≈ 46.5 µM).
`CON(CC(=O)Nc1ccc2c(c1O)C(=O)C1=C(O)[C@]3(O)C(=O)C(C(N)=O)=C(O)[C@@H](N(C)C)[C@@H]3[C@@H](O)[C@@H]1[C@H]2C)[C@@H]1O[C@H](CO)[C@@H](O)[C@H](O)[C@H]1NC(=O)C(F)(F)F` gave a viability at 48 h, 10 µM [3] of 98.7%, a viability at 48 h, 10 µM [4] of 109% and an MIC (Staphylococcus aureus) of 16 µg/mL (≈ 19.9 µM). It also gave an MIC (Escherichia coli [1]) of 4 µg/mL (≈ 4.98 µM) and an MIC (Escherichia coli [2]) of 32 µg/mL (≈ 39.8 µM).
Molecule `CON(CC(=O)Nc1ccc2c(c1O)C(=O)C1=C(O)[C@]3(O)C(=O)C(C(N)=O)=C(O)[C@@H](N(C)C)[C@@H]3[C@@H](O)[C@@H]1[C@H]2C)C1O[C@H](CO)[C@@H](O)[C@H](OC(C)C(=O)O)[C@H]1NC(C)=O` (mixture of isomers) has a viability at 48 h, 10 µM [3] of 97.7%, a viability at 48 h, 10 µM [4] of 104% and an MIC (Staphylococcus aureus) of 16 µg/mL. The MIC (Escherichia coli [1]) was 8 µg/mL and the MIC (Escherichia coli [2]) was 32 µg/mL.
With `CON(CC(=O)Nc1ccc2c(c1O)C(=O)C1=C(O)[C@]3(O)C(=O)C(C(N)=O)=C(O)[C@@H](N(C)C)[C@@H]3[C@@H](O)[C@@H]1[C@H]2C)C1O[C@H](CO)[C@@H](O)[C@H](O)[C@@H]1N` (mixture of isomers) the viability at 48 h, 10 µM [3] was 97.1%, the viability at 48 h, 10 µM [4] was 98.9% and the MIC (Staphylococcus aureus) was 32 µg/mL. For the same molecule, the MIC (Escherichia coli [1]) was 4 µg/mL and the MIC (Escherichia coli [2]) was 32 µg/mL.
In the case of `CON(CC(=O)Nc1ccc2c(c1O)C(=O)C1=C(O)[C@]3(O)C(=O)C(C(N)=O)=C(O)[C@@H](N(C)C)[C@@H]3[C@@H](O)[C@@H]1[C@H]2C)C1OC[C@@H](O)[C@@H](O)[C@@H]1O` (mixture of isomers), the viability at 48 h, 10 µM [3] is reported as 97.2%, the viability at 48 h, 10 µM [4] is reported as 102% and the MIC (Staphylococcus aureus) is reported as 32 µg/mL. The MIC (Escherichia coli [1]) was 8 µg/mL and the MIC (Escherichia coli [2]) was 64 µg/mL.
`CON(CC(=O)Nc1ccc2c(c1O)C(=O)C1=C(O)[C@]3(O)C(=O)C(C(N)=O)=C(O)[C@@H](N(C)C)[C@@H]3[C@@H](O)[C@@H]1[C@H]2C)C1OC[C@H](O)[C@@H]1O` (mixture of isomers) showed a viability at 48 h, 10 µM [3] of 98.2%, a viability at 48 h, 10 µM [4] of 99.3% and an MIC (Staphylococcus aureus) of 32 µg/mL. The MIC (Escherichia coli [1]) was 4 µg/mL and the MIC (Escherichia coli [2]) was 64 µg/mL.
With `C=CCOC(=O)N[C@H]1C(N(CC(=O)Nc2ccc3c(c2O)C(=O)C2=C(O)[C@]4(O)C(=O)C(C(N)=O)=C(O)[C@@H](N(C)C)[C@@H]4[C@@H](O)[C@@H]2[C@H]3C)OC)O[C@H](CO)[C@@H](O)[C@@H]1O` (mixture of isomers) the viability at 48 h, 10 µM [3] was 98.8%, the viability at 48 h, 10 µM [4] was 97.6% and the MIC (Staphylococcus aureus) was 8 µg/mL. For the same molecule, the MIC (Escherichia coli [1]) was 8 µg/mL and the MIC (Escherichia coli [2]) was 16 µg/mL.
Work on `C[C@H]1c2cccc(O)c2C(=O)C2=C(O)[C@]3(O)C(=O)C(C(N)=O)=C(O)[C@@H](N(C)C)[C@@H]3[C@@H](O)[C@@H]21.O` [DOXYCYCLINE] yielded an MIC (Staphylococcus aureus) of 2 µg/mL, an MIC (Escherichia coli [1]) of 1 µg/mL and an MIC (Escherichia coli [2]) of 8 µg/mL.
